Compound activity from PubChem BioAssay.
hERG protect = hERG rescue from dofetilide block, primary screen, cell-based, CHO-hERG, FluxOR thallium flux, dofetilide IC70; activation (rescue from dofetilide block), less the hit threshold, % at 10 µM; actives 0.51% (n = 310,000); dofetilide IC70 present; Voltage-gated inwardly rectifying potassium channel KCNH2 (Homo sapiens), Q12809;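 active = activation above the mean of controls blocked by dofetilide plus 5 SD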;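 also: thallium influx through hERG after potassium depolarization seen as dye fluorescence rise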
KCNK9 inh = KCNK9 potassium channel inhibitors, primary screen, HEK293 cells, thallium flux; actives 1.2% (n = 310,000); B-score at 10 µM; FluxOR thallium flux fluorescence; hits give low values;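 active = ratio B-score over 3 SD below the library mean, with starting fluorescence within 5 SD of its mean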;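 also: negative B-score means less thallium flux so channel inhibition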
KCNQ1 act = potentiators or activators of KCNQ1 channel, primary screen, cell-based, thallium flux, high-throughput | actives 0.35% (n = 310,000) | Potassium voltage-gated channel subfamily KQT member 1 (Homo sapiens), P51787 | B-score at 10 µM | CHO-K1 KCNQ1, thallium flux FluxOR fluorescence; hits give high values;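 active = fluorescence ratio B-score, a plate-corrected score, at least three library SD, with initial intensity B-score within 5 SD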
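Doses: Single concentration per compound, DMSO matched to controls | Test system: KCNQ1-transfected CHO-K1 cells | Timing: 90 min dye loading and 20 min compound exposure, both at room temperature | Measured by: Kinetic FluxOR thallium fluorescence, 10-s 1-Hz baseline, 110-s post-stimulus read | Medium: Assay buffer with matched DMSO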
KCNQ1 block = inhibitors of human KCNQ1 channel, primary screen, cell-based, thallium flux, high-throughput. Potassium voltage-gated channel subfamily KQT member 1 (Homo sapiens), P51787. CHO-K1 KCNQ1, FluxOR thallium flux fluorescence; hits give high values. B-score at 10 µM. actives 1.3% (n = 310,000);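 active = compounds whose thallium flux B-score, printed positive for inhibition, exceeds three library SD while starting fluorescence stays within three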;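 also: channel opened by potassium depolarization with thallium stimulus after 20 min compound exposure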
KCNK3 block = human KCNK3 channel inhibitors, primary screen, CHO cells, FluxOR thallium flux, B-score. B-score at 10 µM. AID 602410, 2012. FluxOR fluorescence; hits give low values. actives 0.84% (n = 340,000). Potassium channel subfamily K member 3 (Homo sapiens), O14649;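 active = B-score under library mean minus 4 SD, starting fluorescence ratio at most library mean plus 5 SD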;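 also: more negative B-score means stronger inhibition of thallium flux through KCNK3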
Target sequence (O14649 whole entry, looked up): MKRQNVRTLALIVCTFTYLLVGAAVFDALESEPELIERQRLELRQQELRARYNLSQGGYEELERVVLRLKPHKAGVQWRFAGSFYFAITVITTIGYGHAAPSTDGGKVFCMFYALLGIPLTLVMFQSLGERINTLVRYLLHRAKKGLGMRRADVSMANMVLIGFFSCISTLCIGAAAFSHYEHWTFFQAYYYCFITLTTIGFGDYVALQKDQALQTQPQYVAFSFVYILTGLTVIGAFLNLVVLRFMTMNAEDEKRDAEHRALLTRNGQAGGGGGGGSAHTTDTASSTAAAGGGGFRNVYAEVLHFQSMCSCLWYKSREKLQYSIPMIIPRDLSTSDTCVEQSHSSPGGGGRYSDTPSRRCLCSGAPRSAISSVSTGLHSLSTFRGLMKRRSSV
Kir21 block = inhibitors of mouse Kir2.1 inward-rectifier potassium channel; HEK293-Kir2.1, FluxOR thallium flux fluorescence; hits give low values; B-score at 10 µM; actives 0.85% (n = 310,000);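 active = fluorescence ratio B-score at or below minus 3 SD of library scores, with starting-brightness B-score within 2 SD, cut at about -4.2 in these data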;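 also: channel flux triggered by added potassium and thallium sulfate stimulus; B-score of peak minus minimum fluorescence over baseline after thallium stimulus; more negative B-score means stronger Kir2.1 block with less thallium influx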
The depositor's hits bear a star; i = inactive; . = not tested or not shown; ! = not confirmed by another sample. Hits are enriched below; roughly 3.7% of the tested compounds scored in any of these assays.

SMILES | hERG protect | KCNK9 inh | KCNQ1 act | KCNQ1 block | KCNK3 block | Kir21 block
O=C(CCc1ccc(O)cc1)c1c(O)cc(O)cc1O | -33 | i | i | i | i | 0
O=C(Nc1ccc(Cl)cc1)N1CCC(c2nc(-c3cccs3)no2)CC1 | -12 | i | i | 6* | i | -0.57
Cc1ccc(/C(O)=C2/C(=O)C(=O)N(CC(=O)O)C2c2ccc([N+](=O)[O-])cc2)cc1 (configuration not stated) | -4 | i | i | i | i | 0.01
CC1CCCCC1NC(=O)Cn1nc(-c2ccccc2)ccc1=O (configuration not stated) | 4.9* | i | i | i | i | -0.04
C=CCS/C(=N\n1cnc2ccccc2c1=O)N(CC)CC | -11 | -7.6* | i | i | i | -0.04
CC1CN(c2nc(-c3ccc(Br)cc3)nnc2-c2ccccc2)CC(C)N1 (configuration not stated) | -23 | i | i | i | i | -9.3*
CCOc1ccccc1N1CCN(C(=O)c2cc(-c3cc(OC)ccc3OC)nc3ccccc23)CC1 | -19 | i | i | 6* | i | -1
Cc1cc(C)n(-c2c(C)[nH]c3ccccc23)n1 | -4 | i | i | i | i | -4.2*
O=C(CN1CCCc2ccccc21)NCCc1ccc(F)cc1 | -12 | i | i | i | i | -6.5*
CC1CC(C)C[N+](=C2C=C(N3CCCC3)CC(C)(C)C2)C1 (configuration not stated) | -17 | i | i | 8* | i | -5.8*
Cc1ccccc1NS(=O)(=O)c1cc(C(=O)N2CCCC2)ccc1Cl | -7 | i | i | i | i | -0.76
COc1ccc(C2/C=C\CN(Cc3ccco3)CC(=O)N2Cc2ccc(F)cc2)cc1 (configuration not stated) | -7 | -6.9* | i | i | i | -0.84
CCOc1ccc(NC(=S)NNC(=O)c2ccc(Br)cc2)cc1 | -9 | i | i | 6* | i | 0.05
Cc1ccc(NCC(=O)Nc2ccc(Br)cc2)cc1C | -5 | i | i | i | i | 0.12
Cc1c(N2C(=O)c3ccccc3C2=O)c(=O)n(-c2ccccc2)n1C | -6 | i | i | i | i | -1
O=CN(Cc1nc2ccccc2[nH]1)c1ccc(C(=O)O)cc1 | . | . | . | . | i | .
COCCNC(=O)c1cc2cc3ccc(OC)cc3nc2o1 | -4 | i | i | i | i | 0.78
CC1=C(C(=O)OCc2cc(C)on2)N2C(=O)[C@@H](NC(=O)OCc3cc(C)on3)[C@H]2SC1 | . | . | . | . | i | .
CC(C)c1ccc(NC(=O)NC(C)c2ccc3c(c2)OCO3)cc1 (configuration not stated) | -7 | i | i | i | i | 0.06
CCc1nc(Nc2cc(OC)ccc2OC)c2oc3ccccc3c2n1 | -1 | i | i | i | i | 1.9
Cc1ccc(-n2c(SCC(=O)N(C)C3CCS(=O)(=O)C3)nc3ccccc3c2=O)c(C)c1 (configuration not stated) | . | . | . | . | -9.2* | .
CC(=O)c1ccc(-c2nnc(CCC(=O)N(C)Cc3c(C)nc4ccccn34)o2)s1 | 8.1* | i | i | i | i | -0.02
O=C(CSc1ncn[nH]1)Nc1ccccc1Sc1ccc(Cl)cc1 | -12 | i | i | i | i | -4.7*
CC(=O)Nc1ccc(S(=O)(=O)Nc2ccc(Nc3ccccc3)cc2)cc1 | -6 | i | i | i | i | -0.47
CCOC(=O)N1CCN(CC(=O)Nc2cc3c(cc2C(C)=O)OCO3)CC1 | -4 | i | i | i | i | -0.5
SMILES | hERG protect | KCNK9 inh | KCNQ1 act | KCNQ1 block | KCNK3 block | Kir21 block
CCOC(=O)[C@@H]1[C@H]2COc3ccccc3[C@H]2N2C(=O)N(c3ccc(C)cc3)C(=O)[C@]12C | -7 | -6.7* | i | i | i | -0.38
CC(=O)N1Cc2ccccc2C(C)CC12CCCCC2 (configuration not stated) | -6 | i | i | i | i | -7.3*
Cc1ccc(C2C3=C(NCCN=C3c3ccccc3)C(=O)N2c2ccccc2)cc1 (configuration not stated) | -14 | i | i | i | i | -8.8*
COc1cc(C(=S)N2CCOCC2)ccc1OC(=O)c1ccccc1 | -13 | i | i | i | i | -5.1*
CN(C(=O)CSC1=Nc2ccccc2C2=NC(c3ccccc3)C(=O)N12)C1CCCCC1 (configuration not stated) | -13 | i | i | i | i | 0.38
CN(C)C(=O)CCc1ccc2c3c([nH]c2c1)[C@]1(CCC2CCCC2)[C@@H](C(=O)N2CCOCC2)C[C@H](CC(=O)NCCc2ccccn2)C(=O)N1CC3 | . | . | . | . | i | .
O=C(NNC(=S)NC1CCCCC1)c1sc2ccccc2c1Cl | -9 | i | i | i | i | -0.82
Cc1ccc(N2CC(C(=O)Nc3ncc([N+](=O)[O-])s3)CC2=O)cc1 (configuration not stated) | -7 | i | i | 6* | i | -1.2
CCOc1ccc(/C=C2/SC(=O)NC2=S)cc1 | 37* | i | 112* | i | i | 2.3
CN(C)CCN(C(=O)c1cccc2ccccc12)c1nc2cc3c(cc2s1)OCO3 | -21 | i | i | 6* | i | 2.1
CCOc1cccc(C(=O)NC(=S)Nc2ccccc2)c1 | -5 | i | i | i | i | -1.5
CCN1C(=O)[C@H]2[C@@H](c3ccc(-c4ccc(F)cc4)cc3)N[C@@](C)(C(=O)OC)[C@H]2C1=O | . | . | . | . | i | .
Cc1nnc(SCc2ccc(CSc3nnc(C)c(=O)[nH]3)cc2)[nH]c1=O | -4 | i | i | i | i | -0.95
O=C(CC(=O)c1ccccc1)Nc1cc(C(F)(F)F)ccc1Cl | -6 | i | i | i | i | 0.38
COc1ccccc1/C=C1\SC(=S)N(CCC(=O)NCCCn2ccnc2)C1=O | -7 | i | i | i | i | -4.5*
NC(=S)c1c(Cl)cc(C(F)(F)F)cc1Cl | -5 | i | i | i | i | 0.58
CNC(=O)C12CC3CC(C1)CC(c1ccc(C)cc1)(C3)C2 | -6 | i | i | i | i | -0.69
